The values that follow come from publication PMC8144669 (The Journal of Biological Chemistry, 2021).

What all share (format): biochemical
Data set [1] deals with T1, M3RA (MLL3SET-RBBP5AS-ABM-ASH2LSPRY) (Homo sapiens, UniProt Q8NEZ4). Description: Continuous enzyme-coupled methylation assay, M3RA.
In data set [2] the target is T2, M4RA (MLL4SET-RBBP5AS-ABM-ASH2LSPRY) (Homo sapiens, UniProt O14686). Description: Mass-spectrometry-based. An outline of the steps:
(§1)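 Enzyme (E. coli-expressed SET–RBBP5–ASH2L ternary complex) was preincubated 15 min with 0, 50 or 100 μM AdoHcy. […] Samples taken every 30 s were quenched with TFA (0.5% final) and chilled to 4 °C. Monomethylated peptide was measured by MALDI-TOF in a CHCA matrix. Data were analysed by Lineweaver–Burk plots and nonlinear fits to competitive, noncompetitive and uncompetitive models, choosing the best coefficient of determination and lowest error.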

Data set [3] addresses T1, M3RA (MLL3SET-RBBP5AS-ABM-ASH2LSPRY). Description: Mass-spectrometry-based. An outline of the steps:
as §1

The target of data set [4] is T2, M4RA (MLL4SET-RBBP5AS-ABM-ASH2LSPRY). As to the kind of experiment: Continuous enzyme-coupled methylation assay, M4RA.
Substrate in data set [5]: C[S+](CC[C@H](N)C(=O)[O-])C[C@H]1O[C@@H](n2cnc3c(N)ncnc32)[C@H](O)[C@@H]1O
As to the kind of experiment: Continuous enzyme-coupled methylation assay, M3RA. The note with it: other: H3P20 fixed at 1600 μM; pH 8.0; 30.0 °C.

Substrate in data set [6]: C[S+](CC[C@H](N)C(=O)[O-])C[C@H]1O[C@@H](n2cnc3c(N)ncnc32)[C@H](O)[C@@H]1O
As to the kind of experiment: Continuous enzyme-coupled methylation assay, M4RA. The note with it: other: H3P20 fixed at 1600 μM; pH 8.0; 30.0 °C.

The mark [7] stands for this setting: Ki, varied AdoMet, global fit to Competitive model (Model Fit: Competitive).
[8] abbreviates: varied substrate AdoMet, H3P20 constant 400 μM.
Setting [9] is: varied substrate H3P20, AdoMet constant 200 μM.

T1 sequence (Q15291 330-360 partner limits assumed, one chain of several): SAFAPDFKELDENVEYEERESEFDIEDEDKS
T1 sequence (Q9UBL3 380-599 partner limits assumed, one chain of several): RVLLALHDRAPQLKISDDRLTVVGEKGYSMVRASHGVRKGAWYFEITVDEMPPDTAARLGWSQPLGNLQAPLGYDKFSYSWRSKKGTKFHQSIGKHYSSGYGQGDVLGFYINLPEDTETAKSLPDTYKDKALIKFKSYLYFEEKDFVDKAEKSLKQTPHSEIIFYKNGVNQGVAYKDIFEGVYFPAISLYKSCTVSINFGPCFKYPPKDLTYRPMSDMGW
T2 sequence (Q15291 330-360 partner limits assumed, one chain of several): as the sequence (Q15291 330-360 partner limits assumed, one chain of several) above
T2 sequence (Q9UBL3 380-599 partner limits assumed, one chain of several): as the sequence (Q9UBL3 380-599 partner limits assumed, one chain of several) above

For “M3RA: ternary complex of MLL3 SET domain, RBBP5AS-ABM and ASH2LSPRY”, the kcat – broadly, the number of substrate molecules converted per active site and unit of time at saturation – in data set [1] (from secondary plots) is 0.108 ± 0.00783 s⁻¹.

As to `Nc1ncnc2c1ncn2[C@@H]1O[C@H](CSCC[C@H](N)C(=O)O)[C@@H](O)[C@H]1O` [AdoHcy, S-adenosylhomocysteine], the results for the Ki in data set [2] (setting [7]) and in data set [3] (setting [7]) were 11.2 µM and 4.19 µM, respectively. The Inhibition pattern entry is “Competitive” in data set [2] (setting [8]), “Noncompetitive” in data set [2] (setting [9]), “Competitive” in data set [3] (setting [8]) and “Noncompetitive” in data set [3] (setting [9]).

With “M4RA: ternary complex of MLL4 SET domain, RBBP5AS-ABM and ASH2LSPRY”, in data set [4] (from secondary plots), the turnover number (kcat) was 0.108 ± 0.00533 s⁻¹.

`Nc1ncnc2c1ncn2[C@@H]1O[C@H](C[C@@H](N)CC[C@H](N)C(=O)O)[C@@H](O)[C@H]1O` [Sinefungin]: the Inhibition pattern entry is “Competitive” in data set [1] (setting [8]), “Noncompetitive” in data set [1] (setting [9]), “Competitive” in data set [4] (setting [8]) and “Noncompetitive” in data set [4] (setting [9]).

For the molecule `C[S+](CC[C@H](N)C(=O)[O-])C[C@H]1O[C@@H](n2cnc3c(N)ncnc32)[C@H](O)[C@@H]1O` (stereo partly shown) [AdoMet, S-adenosylmethionine], the Kd (as a rule, the concentration at which binding is half-saturated) in data set [1] turned out to be 4.29 ± 0.44 µM; in data set [4] it was 10.3 ± 0.46 µM. The KBA in data set [1] (from secondary plots, Michaelis constant for formation of EAB from A to EB) was 27.23 ± 3.05 µM.

B1: M3RA (MLL3SET-RBBP5AS-ABM-ASH2LSPRY) (Homo sapiens) (protein)
chain: SNVYLARSRIQGLGLYAARDIEKHTMVIEYIGTIIRNEVANRKEKLYESQNRGVYMFRMDNDHVIDATLTGGPARYINHSCAPNCVAEVVTFERGHKIIISSSRRIQKGEELCYDYK
With B1, in data set [5], the Km (in general, the substrate concentration at which the rate is half of its maximum) is 20.0 ± 1.5 µM and the kcat turned out to be 0.0833 ± 0.0017 s⁻¹.

B2: M4RA (MLL4SET-RBBP5AS-ABM-ASH2LSPRY) (Homo sapiens) (protein)
chain: NNVYLARSRIQGLGLYAAKDLEKHTMVIEYIGTIIRNEVANRREKIYEEQNRGIYMFRINNEHVIDATLTGGPARYINHSCAPNCVAEVVTFDKEDKIIIISSRRIPKGEELTYDYQ
Regarding B2, in data set [6], the Km was found to be 6.9 ± 0.4 µM and the catalytic constant (kcat) is 0.08 ± 0.0017 s⁻¹.
